Here are results for 3 compounds from paper PMC7004511 (Cancer Science, 2020).

Structures are written as SMILES. “Also recorded” adds a separate entry of the source. Where two headings read alike, the source gives them in different places.

Broadly, the half-life is how long it takes for the measured level to halve. Read a low half-life as rapid decline. Usually AUC(0-inf) stands for total exposure, with the tail of the curve extrapolated. Read a high AUC(0-inf) as high exposure. By AUC(0-t) is commonly meant exposure summed from dosing to a finite time, without extrapolation to infinity. Low values mean less exposure, high ones more exposure. The Tmax is the time at which the peak concentration occurs.

Data set [1] relates to BIM deletion polymorphism‐positive EGFR‐mutated NSCLC cell lines (PC‐3). The settings on record: cited from earlier work.
For data set [2] the following is noted: biweekly, plus erlotinib 150 mg daily or gefitinib 250 mg daily; cited from earlier work.
Data set [3] is described as follows: Pharmacokinetics of gefitinib in plasma. Type of data set: in vivo, human.
Data set [4] is described as follows: Pharmacokinetics of vorinostat in serum. The settings on record: for AUC(0-t): AUC last. Format: in vivo, human. The method, boiled down:
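Patients with EGFR-mutated (exon 19 deletion or L858R) NSCLC carrying the BIM deletion polymorphism received oral vorinostat once daily on days 1-7 (200, 300 or 400 mg) with oral gefitinib 250 mg once daily, in 14-day cycles. Vorinostat was quantified in serum. Tmax is given as a median, and t1/2 and Cmax as mean ± SD per dose level.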

Data set [5] concerns acetylated histone H3 (Lys27). Nature of the data set: Pharmacodynamics: western blotting of PBMC protein, acetylated histone H3. Type of data set: in vivo, human. (In general: A western blot detects proteins with antibodies after separation by electrophoresis.)
In data set [6] the test system is T790M‐positive EGFR‐mutated NSCLC cells. Conditions: in vitro; cited from earlier work.
The nature of another data set: Phase I dose escalation. Type of data set: in vivo, human.
Data set [7] deals with proapoptotic BIM protein (BIMEL). Nature of the data set: Pharmacodynamics: western blotting of PBMC protein, BIMEL. Format: in vivo, human.
Where [8] appears, read: human, po, 200 mg, mean (SD), vorinostat Level 1 (200 mg) oral, n=3.
[9] abbreviates: human, po, 200 mg, median (range), vorinostat Level 1 (200 mg) oral, n=3.
[10] abbreviates: 4 h after dose on day 2 of cycle 1, all levels.

`C=CC(=O)Nc1cc(Nc2nccc(-c3cn(C)c4ccccc34)n2)c(OC)cc1N(C)CCN(C)C` [osimertinib]: the “Sensitivity to osimertinib-induced apoptosis” value in data set [1] is given as “resistant to osimertinib‐induced apoptosis”.

`O=C(CCCCCCC(=O)Nc1ccccc1)NO` [Vorinostat, suberoylanilide hydroxamic acid]: the “Recommended dose of vorinostat” value in data set [2] is 400 mg/day. Moreover, in data set [3] (vorinostat 200, 300, 400 mg groups compared), the “Effect of vorinostat on the pharmacokinetics of gefitinib” value is “unlikely to affect the pharmacokinetics of gefitinib; also recorded: did not affect the dynamics of gefitinib”. Besides, the half-life in data set [4] (human, po, 200 mg) is 216 min; in data set [4] (human, po, 400 mg), 126 min. The values for the total exposure AUC(0-inf) in data set [4] (setting [8]) and in data set [4] (setting [9]) were 2.43 µM·h and 2.83 µM·h, respectively. The area under the curve AUC(0-t) worked out at 2.34 µM·h in data set [4] (setting [8]) and 2.72 µM·h in data set [4] (setting [9]). Moreover, the Cmax in data set [4] (human, po, 200 mg, C max, mean (SD), vorinostat Level 1 (200 mg) oral, n=3) stood at 602 nM; in data set [4] (read-out: C max, median (range), vorinostat Level 1 (200 mg) oral, n=3), 615 nM; in data set [4] (read-out: C max, median (range), vorinostat Level 3 (400 mg) oral, n=6) it was 944 nM. The Tmax in data set [4] (human, po, 300 mg) came out at 3.3 h; in data set [4] (human, po, 400 mg), 3.5 h. For the same compound, the “T max, median (range)” value in data set [4] (vorinostat Level 1 (200 mg) oral, n=3) was 2.0 (1.1‐4.0) h; in data set [4] (vorinostat Level 3 (400 mg) oral, n=6), 4.0 (0.9‐4.1) h. Besides, the “Resensitization of cells to EGFR-TKI by addition of vorinostat” value in data set [1] is given as “could resensitize these cells to EGFR‐TKI”. Besides, the “Patients with increased acetylated histone H3 protein expression” value was 10/11 in data set [5] (setting [10]); 91% in data set [5] (all levels); 3/3 in data set [5] (level 1 (200 mg)); 3/3 in data set [5] (level 2 (300 mg)); 4/5 in data set [5] (level 3 (400 mg)). Besides, in data set [6], the “Sensitization of cells to gefitinib” value is “did not sensitize T790M‐positive EGFR‐mutated NSCLC cells to gefitinib”. Moreover, the “Recommended phase II dose (RP2D) of vorinostat” value in “Phase I dose escalation” (biweekly, combined with gefitinib 250 mg daily) came to 400 mg/day; in the data set “Phase I dose escalation” (combined with gefitinib), 400 mg. Also, the “Patients with increased proapoptotic BIM protein (BIMEL) expression” value in data set [7] (setting [10]) is 5/11; in data set [7] (4 h after dose on day 2 of cycle 1, all levels, listed as vorinostat) it was “five of 11”; in data set [7] (all levels), 45.5%; in data set [7] (level 1 (200 mg)) it was 1/3; in data set [7] (level 2 (300 mg)) it was 3/3; in data set [7] (level 3 (400 mg)), 1/5.

As to `COc1cc2ncnc(Nc3ccc(F)c(Cl)c3)c2cc1OCCCN1CCOCC1` [Gefitinib], the “Median T max of gefitinib” value in data set [3] (gefitinib 250 mg, vorinostat 200 mg group) worked out at 4 h. For the same compound, in the data set “Phase I dose escalation” (daily, with vorinostat 400 mg/day biweekly), the “Recommended phase II dose (RP2D) of gefitinib” value was 250 mg.
